Values joined by “and” are separate entries in the source; they are usually repeats but may differ in a detail not shown here. Equal entries are not always repeated. “Also recorded” adds a separate entry of the source. Where two headings read alike, the source gives them in different places.
What was measured:
[1] = biological target: T1, TmCheA dimer (full-length T. maritima CheA) (Thermotoga maritima, UniProt Q56310); assay: Competition binding between ATP and TNP-ATP for TmCheA binding sites; details: 4 °C, Mg2+
T1 sequence (Q56310 1-671): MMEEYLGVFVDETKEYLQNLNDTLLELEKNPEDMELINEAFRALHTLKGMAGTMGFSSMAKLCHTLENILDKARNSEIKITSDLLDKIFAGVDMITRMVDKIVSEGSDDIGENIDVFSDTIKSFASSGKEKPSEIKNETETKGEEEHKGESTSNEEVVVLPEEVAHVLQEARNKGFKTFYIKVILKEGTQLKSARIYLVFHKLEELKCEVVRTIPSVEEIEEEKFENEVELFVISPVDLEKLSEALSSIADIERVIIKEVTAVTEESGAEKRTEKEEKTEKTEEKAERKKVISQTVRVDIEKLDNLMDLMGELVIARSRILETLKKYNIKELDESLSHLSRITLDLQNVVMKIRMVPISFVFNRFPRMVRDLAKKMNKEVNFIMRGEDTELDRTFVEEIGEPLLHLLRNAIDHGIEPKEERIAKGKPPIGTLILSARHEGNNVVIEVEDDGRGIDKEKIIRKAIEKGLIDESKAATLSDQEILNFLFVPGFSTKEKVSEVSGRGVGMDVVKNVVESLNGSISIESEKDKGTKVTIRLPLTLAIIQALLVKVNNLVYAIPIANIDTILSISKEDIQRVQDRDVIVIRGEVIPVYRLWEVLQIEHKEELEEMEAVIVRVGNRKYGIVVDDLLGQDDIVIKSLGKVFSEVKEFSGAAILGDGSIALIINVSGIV
Method in brief: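 Competition titrations at 4 °C: TNP-ATP aliquots added to stirred full-length TmCheA (0.6 μM dimer) in TnM buffer (25 mM Tris, 0.5 mM EDTA, 10% glycerol, 25 mM NaCl, 50 mM K-glutamate, 20 mM MgCl2) containing 0, 2.34, 5.9, 11.9 or 23.4 mM ATP. Emission spectra (four-scan averages), background-corrected by mock titrations. At least two independent experiments averaged.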

TmP4 [2] = details: read-out: Kd^ATP for TmP4; chromatographic approach; ref [2]; cited from earlier work
TmP4 [3] = details: read-out: Upper limit of Kd for the TmP4–TNP-ATP binding interaction; previous work; ref [2]; cited from earlier work
[4] = biological target: T1, TmCheA dimer (full-length T. maritima CheA); type: binding; details: 4 °C
[5] = biological target: T2, TmP4 (isolated P4 domain of T. maritima CheA, monomer) (Thermotoga maritima, UniProt Q56310); assay: Fluorescence-monitored TNP-ATP binding titrations with TmP4; details: 4 °C, Mg2+; λex 520 nm, emission 530–600 nm
T2 sequence (Q56310 356-540): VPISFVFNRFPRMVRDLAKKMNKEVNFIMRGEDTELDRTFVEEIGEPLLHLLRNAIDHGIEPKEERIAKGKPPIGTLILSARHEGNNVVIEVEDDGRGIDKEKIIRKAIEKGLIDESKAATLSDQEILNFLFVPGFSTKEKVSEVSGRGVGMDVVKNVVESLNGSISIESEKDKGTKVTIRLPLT

[6] = without versus with 20 mM MgCl2

| Compound | Kd2^ATP/Kd1^ATP (affinity difference between the two sites) [1] | Kd ([1]; read-out: Kd1^ATP (high-affinity site of TmCheA dimer), effect of competitor ATP on apparent Kd1^TNP) | Kd (TmP4 [2]) | Kd (TmP4 [3]) | IMFC of T.AA.T complex ([4]; 20 mM MgCl2, 0.6 μM TmCheA dimer, two-site model) | IMFC of T.AA complex (IMFC site 1) ([4]; 20 mM MgCl2, TmCheA titrated with excess TNP nucleotide) | IMFC site 2 (second, low-affinity site) ([4]; Mg2+) | IMFC of T.AA complex from reverse stoichiometry titration ([4]; Mg2+, TmCheA added to 0.28 μM TNP-ATP) | IMFC of T.AA complex, absence of Mg2+ ([4]; no MgCl2, 20 mM Na2EDTA) | IMFC of T.AA.T complex, absence of Mg2+ ([4]; no MgCl2, 20 mM Na2EDTA) | Decrease of site 2 affinity in the absence of Mg2+ [4, 6] | Effect of Mg2+ removal on site 1 binding [4, 6] | Kd ([4]; Kd1^TNP (high-affinity site 1 of TmCheA dimer), Mg2+, forward and reverse titrations at low protein and ligand concentrations (0.002–0.003 μM)) | Kd ([4]; Kd1^TNP, titration of CheA with excess TNP-ATP, Mg2+, 0.003 μM TmCheA dimer, one-site binding model) | Kd ([4]; Kd1^TNP, titration of TNP-ATP with excess TmCheA, Mg2+, 0.002 μM TNP-ATP, one-site binding model) | Binding stoichiometry of high-affinity TNP-ATP binding to TmCheA dimer ([4]; reverse titration, 0.28 μM TNP-ATP, Mg2+) | IMFC (integrated molar fluorescence coefficient) of the TmP4 · TNP-ATP complex [5] |
| --- | --- | --- | --- | --- | --- | --- | --- | --- | --- | --- | --- | --- | --- | --- | --- | --- | --- |
| Nc1ncnc2c1ncn2[C@@H]1O[C@H](COP(=O)(O)OP(=O)(O)OP(=O)(O)O)[C@@H](O)[C@H]1O [ATP] | ~10^3 fold | ~6000 nM and 6000 nM | 15000 nM | – | – | – | – | – | – | – | – | – | – | – | – | – | – |
| Nc1ncnc2c1ncn2[C@@H]1O[C@H](COP(=O)(O)OP(=O)(O)OP(=O)(O)O)[C@H]2OC3(O[C@H]21)C([N+](=O)[O-])=CC(=[N+]([O-])[O-])C=C3[N+](=O)[O-] (some centres unmarked) [TNP-ATP, 2′(3′)-O-(2,4,6-trinitrophenyl)adenosine 5′-triphosphate] | – | – | – | ≤ 10 nM | 9.5 × 10^6 cps/μM | 2.0 × 10^6 cps/μM | 7.5 × 10^6 cps/μM | ~2× 10^6 cps/μM and 2.0 × 10^6 cps/μM | 2.4 × 10^6 cps/μM | 8.9 × 10^6 cps/μM | 5 fold | insensitive to the presence or absence of Mg^2+ | ~1.6 nM and 1.6 nM | 1.8 nM | 1.4 nM | each TmCheA dimer can bind one molecule of TNP-ATP with high affinity; also recorded: one TNP-ATP per CheA dimer | 1.9 × 10^6 cps/μM |
